Measurements as given in ChEMBL document CHEMBL1122125, “Synthesis and in vivo antitumor activity of potential 5-fluorouracil prodrugs” (1982).

Columns and labels:
Format in all cases: functional
[1] = tested on: L1210; assay: Evaluated for cytotoxicity against L1210 mouse leukemia cells; details: read-out: ID50 (the source's name)
Outline: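 L1210 murine leukemia cells in Eagle's minimal essential medium with 15% fetal calf serum, streptomycin (100 μg/mL), penicillin (100 units/mL) and 0.05 mM 2-mercaptoethanol. Cells counted by Coulter counter after 48 h exposure. ID50 is the 50% growth-inhibitory dose. Triplicate assays, standard deviation ±10%.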

[2] = tested on: Mus musculus; assay: Antitumor activity was determined for 7-day average percent weight change against P-388 leukemia in mice at a dose of 16 mg/kg
Outline: (§1)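 Male B6D2F1J mice given 10⁶ P-388 cells ip on day 0, then treated ip once daily on days 1-4 (qd × 4), 5 mice per dose group. Compounds dosed in sterile saline, except one lipophilic thioether given in 10% Tween 80. Mice weighed on days 1 and 7; mean weight per mouse on day 1 and 7-day weight change reported in g and as percent.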

[3] = tested on: Mus musculus; assay: Antitumor activity was determined for median survival of mice against P-388 leukemia in mice at a dose of 8 mg/kg
Outline: (§2)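 Male B6D2F1J mice implanted ip with 10⁶ P-388 cells on day 0; test agents given ip on days 1–4 (qd × 4) in sterile saline, or in 10% Tween 80 for the lipophilic thioether. Groups of 5 treated mice, with 10–17 untreated controls per experiment. Mice weighed on days 1 and 7 to give the 7-day weight change in g and %. Survival recorded in days as median and range.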

[4] = tested on: Mus musculus; assay: Antitumor activity was determined for average 7-day weight change against P-388 leukemia in mice at a dose of 8 mg/kg; outline: as §1
[5] = tested on: Mus musculus; assay: Percent increase in life span against P-388 leukemia in mice was determined at a dose of 8 mg/kg; details: P388
Outline: (§3)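 Male B6D2F1J mice, 5 per dose group, received 10⁶ P-388 cells ip on day 0. Dosing was ip qd × 4 on days 1-4 in sterile saline, or 10% Tween 80 for the butyl thioether. Median survival times of treated (T) and untreated control (C, 10-17 mice) groups were compared: %ILS = [(T/C) − 1]100. Weights taken on days 1 and 7.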

[6] = tested on: Mus musculus; assay: Antitumor activity was determined for median survival of mice against P-388 leukemia in mice at a dose of 16 mg/kg; outline: as §2
[7] = tested on: Mus musculus; assay: Antitumor activity was determined for survival range of mice against P-388 leukemia in mice at a dose of 32 mg/kg; outline: as §2
[8] = tested on: Mus musculus; assay: Antitumor activity was determined for survival range of mice against P-388 leukemia in mice at a dose of 8 mg/kg
Outline: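 Male B6D2F1J mice, 5 per dose group, implanted ip with 10⁶ P-388 leukemia cells on day 0. Drug given ip daily on days 1-4 (qd × 4) in sterile saline, or in 10% Tween 80 for the butyl thioether. Survival range recorded in days. Untreated control groups had 10-17 animals per experiment. Mice weighed on days 1 and 7.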

[9] = tested on: Mus musculus; assay: Antitumor activity was determined for 7-day average percent weight change against P-388 leukemia in mice at a dose of 8 mg/kg; outline: as §1
[10] = tested on: Mus musculus; assay: Antitumor activity was determined for average 7-day weight change against P-388 leukemia in mice at a dose of 16 mg/kg; outline: as §1
[11] = tested on: Mus musculus; assay: Antitumor activity was determined for median survival of mice against P-388 leukemia in mice at a dose of 32 mg/kg; outline: as §2
[12] = tested on: Mus musculus; assay: Percent increase in life span against P-388 leukemia in mice was determined at a dose of 32 mg/kg; details: P388; outline: as §3
[13] = tested on: Mus musculus; assay: Antitumor activity was determined for survival range of mice against P-388 leukemia in mice at a dose of 16 mg/kg; outline: as §2
[14] = tested on: Mus musculus; assay: Antitumor activity was determined for average 7-day weight change against P-388 leukemia in mice at a dose of 32 mg/kg; outline: as §1
[15] = tested on: Mus musculus; assay: Antitumor activity was determined for average weight on day 1 against P-388 leukemia in mice at a dose of 32 mg/kg
Outline: (§4)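 Male B6D2F1J mice, groups of 5, inoculated ip with 10⁶ P-388 cells on day 0. Drug given ip on days 1-4 (qd × 4) in sterile saline, or in 10% Tween 80 for the poorly water-soluble thioether. Average weight per mouse recorded on day 1, with reweighing on day 7 for percent weight change. Untreated control groups had 10-17 animals per experiment.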

[16] = tested on: Mus musculus; assay: Percent increase in life span against P-388 leukemia in mice was determined at a dose of 16 mg/kg; details: P388; outline: as §3
[17] = tested on: Mus musculus; assay: Antitumor activity was determined for 7-day average percent weight change against P-388 leukemia in mice at a dose of 32 mg/kg; outline: as §1
[18] = tested on: Mus musculus; assay: Antitumor activity was determined for average weight on day 1 against P-388 leukemia in mice at a dose of 16 mg/kg; outline: as §1
[19] = tested on: Mus musculus; assay: Antitumor activity was determined for average weight on day 1 against P-388 leukemia in mice at a dose of 8 mg/kg; outline: as §4

## CCOC(=O)[C@H]1OC(n2cc(F)c(=O)[nH]c2=O)[C@H](O)[C@@H]1O (stereo not given in full)
[1]
  IC50: > 1000 µM

## NC[C@H]1OC(n2cc(F)c(=O)[nH]c2=O)[C@H](O)[C@@H]1O (stereo not given in full)
[1]
  IC50: 38 µM
[2]
  Weight change: 16%
[3]
  Survival median: 12
[4]
  Average weight: 5.8 g mouse-1
[5]
  ILS at 8 mg/kg: 0%
[6]
  Survival median: 12
[7]
  Survival range: 11
[8]
  Survival range: 11
[9]
  Weight change: 23%
[10]
  Average weight: 4.4 g mouse-1
[11]
  Survival median: 13
[12]
  ILS at 32 mg/kg: 8%
[13]
  Survival range: 10
[14]
  Average weight: 3.2 g mouse-1
[15]
  Average weight: 26.8 g mouse-1
[16]
  ILS at 16 mg/kg: 0%
[17]
  Weight change: 12%
[18]
  Average weight: 26.4 g mouse-1
[19]
  Average weight: 25.6 g mouse-1
